Laboratory results: ChEMBL document CHEMBL2311519, “Identification and characterization of new DNA G-quadruplex binders selected by a combination of ligand and structure-based virtual screening approaches” (J Med Chem, 2013)
The source made the active and inactive calls. The calls are words filed in the database; no cut-off is given here.

Tests used:
Homo sapiens [1] = species: Homo sapiens; experiment: Binding affinity to 18 bp double-stranded DNA (unknown origin) assessed as DNA stabilization by fluorescence melting assay
In short: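 Fluorescence melting in a real-time PCR cycler (excitation 488 nm, emission 520 nm). The HTS target carried 5′-Dabcyl and 3′-fluorescein; the 18 bp duplex was also a target. Mixtures held 0.25 μM DNA plus ligand in 10 mM LiOH, 50 mM KCl, pH 7.4 (H3PO4). Samples were denatured at 95 °C for 5 min, cooled to 30 °C at 0.5 °C/min, then heated to 90 °C and recooled at 0.2 °C/min. Tm came from the first derivative, ≥3 repeats.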

Homo sapiens [2] = species: Homo sapiens; experiment: Binding affinity to human telomeric sequence 5'-AGGGTTAGGGTTAGGGTTAGGGT-3' assessed as change in melting temperature at 10 uM by fluorescence melting assay
Homo sapiens [3] = species: Homo sapiens; experiment: Stabilization of single-stranded DNA 5'-GGATGTGAGTGTGAGTGTGAGG-3' (unknown origin) assessed as DNA modifications at 20 to 50 uM measured 20 mins post UV irradiation by PAGE analysis
In short: (§1)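 Tel22 or single-stranded 22-mer 5′-32P end-labelled with T4 kinase; 1 μM DNA in 10 mM Tris, 50 mM KCl, pH 7.5 with increasing ligand, irradiated at 308 nm for variable time (or ligand pre-irradiated 30 min, or non-irradiated); products run on 20% polyacrylamide/7 M urea in 1× TBE, quantified by phosphorimaging.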

Homo sapiens [4] = species: Homo sapiens; experiment: Stabilization of G-quadruplex folded telomeric sequence Tel22 DNA (unknown origin) assessed as DNA modifications at 20 to 50 uM measured 20 mins post UV irradiation by PAGE analysis; in short: as §1
[5] = Stability of the compound assessed as retention time after 100 mins of UV irradiation; type: physicochemical
In short: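 Ligand (30 μM) in 10 mM Tris-HCl, 50 mM KCl, pH 7.5 was irradiated at 308 nm (0.022 J/min) at 25 °C for increasing times. Samples ran on C18 HPLC at 0.02 mL/min with a water/acetonitrile gradient (0.1% formic acid) of 4–80% over 20 min. Detection was positive-mode ESI-MS (4.5 kV, m/z 100–2500).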

[6] = Stability of the compound assessed as retention time after 3 mins of UV irradiation; type: physicochemical; conditions: 0.05 h
In short: (§2)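 30 μM ligand in 10 mM Tris-HCl, 50 mM KCl, pH 7.5 irradiated at 308 nm (0.022 J/min), 25 °C, for increasing times; analysed by LC on C18 (water/acetonitrile 4–80% gradient with 0.1% formic acid over 20 min, 0.02 mL/min) with positive-mode ESI-MS, m/z 100–2500.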

[7] = Stability of the compound assessed as retention time after 25 mins of UV irradiation; type: physicochemical; in short: as §2
Homo sapiens [8] = species: Homo sapiens; experiment: Binding affinity to G-quadruplex folded telomeric sequence Tel22 DNA (unknown origin) assessed as DNA stabilization at 8 uM by circular dichroism spectral analysis
Homo sapiens [9] = species: Homo sapiens; experiment: Binding affinity to G-quadruplex folded telomeric sequence Tel22 DNA (unknown origin) assessed as DNA stabilization at 8 uM by circular dichroism spectral analysis relative to control
DNA = experiment: Binding affinity to calf thymus DNA assessed as DNA stabilization at 8 uM by circular dichroism spectral analysis; conditions: Bos taurus
Homo sapiens [10] = species: Homo sapiens; experiment: Binding affinity to G-quadruplex folded telomeric sequence Tel22 DNA (unknown origin) assessed as DNA stabilization measured 25 mins post UV irradiation by circular dichroism spectral analysis
[11] = Stability of the compound assessed as retention time; type: physicochemical; in short: as §2
Homo sapiens [12] = species: Homo sapiens; experiment: Stabilization of double-stranded DNA (unknown origin) assessed as DNA modifications at 20 to 50 uM measured 20 mins post UV irradiation by PAGE analysis
Homo sapiens [13] = species: Homo sapiens; experiment: Binding affinity to human telomeric sequence 5'-AGGGTTAGGGTTAGGGTTAGGGT-3' assessed as thermal stability by fluorescence melting assay relative to control
In short: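 Fluorescence melting on a LightCycler (ex 488, em 520 nm); 0.25 μM 5′-Dabcyl/3′-fluorescein HTS oligo in 10 mM LiOH, 50 mM KCl, pH 7.4 (H3PO4); ligand 0.5–10 μM; denatured 95 °C 5 min, cooled to 30 °C, melted 0.2 °C/min to 90 °C; Tm from first derivative; ≥3 repeats.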

## Cc1c(CCC(=O)NCCCn2ccnc2)c(=O)oc2cc3occ(-c4ccc(F)cc4)c3cc12
Homo sapiens [1]
  Activity: inactive

## COc1ccc(-c2coc3cc4oc(=O)c(CC(=O)N5CCN(CCO)CC5)c(C)c4cc23)cc1
Homo sapiens [1]
  Activity: inactive

## Cc1cc2c3c([n+](C)c4ccc(F)cc4c3c1)-c1cc(F)ccc1N2C
Homo sapiens [2]
  deltaTm: 30 °C

## Cc1c(CC(=O)N(C)C2CCN(C)CC2)c(=O)oc2c(C)c3occ(-c4ccccc4)c3cc12
Homo sapiens [3]
  Activity: Active
Homo sapiens [4]
  Activity: Active
[5]
  Retention_time: 16.6 min
Homo sapiens [1]
  Activity: inactive
[6]
  Retention_time: 16.6 min
[7]
  Retention_time: 16.6 min
Homo sapiens [8]
  Activity: inactive
Homo sapiens [9]
  Activity: inactive
DNA
  Activity: inactive
Homo sapiens [10]
  Activity: inactive
[11]
  Retention_time: 17 min
Homo sapiens [12]
  Activity: Active

## Cc1c(CCC(=O)N2CCN(C)CC2)c(=O)oc2cc3occ(-c4ccccc4)c3cc12
Homo sapiens [1]
  Activity: inactive

## Cc1c(CC(=O)N2CCN(C)CC2)c(=O)oc2cc3occ(-c4ccc(Cl)cc4)c3cc12
Homo sapiens [3]
  Activity: Active
Homo sapiens [4]
  Activity: Active
Homo sapiens [1]
  Activity: inactive
Homo sapiens [13]
  Activity: inactive
[6]
  Retention_time: 16.1 min
[7]
  Retention_time: 16.1 min
Homo sapiens [8]
  Activity: inactive
Homo sapiens [9]
  Activity: inactive
DNA
  Activity: inactive
Homo sapiens [10]
  Activity: inactive
[11]
  Retention_time: 17.2 min
Homo sapiens [12]
  Activity: Active

## CN(C)c1ccc(Nc2c3ccc(NC(=O)CCN4CCCC4)cc3nc3cc(NC(=O)CCN4CCCC4)ccc23)cc1
Homo sapiens [2]
  deltaTm: 32 °C
